Test results reported in ChEMBL document CHEMBL5226368, “1H NMR-Based Biochemometric Analysis of Morus alba Extracts toward a Multipotent Herbal Anti-Infective” (J Nat Prod, 2023).
Activity calls are given as the source filed them.

Key:
Format in all cases: functional, organism-based
Details in all cases: dose 1-10 µM
Influenza B virus [1] = test: Antiviral activity against oseltamivir resistant Influenza B virus B/3449/18 (Yamagata) infected in MDCK cells assessed as reduction in plaque number at 1 to 10 uM pre-infected with cell for 1 hrs followed by compound addition and measured after 72 hrs by plaque reduction assay
Method in brief: (§1)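 Confluent MDCK monolayers were inoculated at 37 °C for 1 h with virus suspension, either alone or with serial half-log sample dilutions (1, 3.16, 10), in duplicate. The inoculum was aspirated and replaced with serum-free test medium containing 2 µg/mL trypsin, 0.4% agar and the same sample concentrations. Plaques were counted and IC50 was derived by a four-parameter logistic fit (n = 3).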

Influenza A virus [2] = test: Antiviral activity against oseltamivir resistant Influenza A virus A/2588/19 (H3N2) infected in MDCK cells assessed as reduction in plaque number at 1 to 10 uM pre-infected with cell for 1 hrs followed by compound addition and measured after 72 hrs by plaque reduction assay; method in brief: as §1
Influenza A virus [3] = test: Antiviral activity against oseltamivir resistant Influenza A virus A/1690/19 (H1N1) infected in MDCK cells assessed as reduction in plaque number at 1 to 10 uM pre-infected with cell for 1 hrs followed by compound addition and measured after 72 hrs by plaque reduction assay; method in brief: as §1
Influenza B virus [4] = test: Antiviral activity against oseltamivir resistant Influenza B virus B/2791/18 (Victoria) infected in MDCK cells assessed as reduction in plaque number at 1 to 10 uM pre-infected with cell for 1 hrs followed by compound addition and measured after 72 hrs by plaque reduction assay; method in brief: as §1
Influenza A virus [5] = test: Antiviral activity against oseltamivir resistant Influenza A virus A/1519/19 (H1N1) infected in MDCK cells assessed as reduction in plaque number at 1 to 10 uM pre-infected with cell for 1 hrs followed by compound addition and measured after 72 hrs by plaque reduction assay; method in brief: as §1

Measured: Activity

CC(C)=CCCC1=C[C@H](c2c(O)cc3c(c2O)C(=O)C[C@@H](c2ccc(O)cc2O)O3)[C@@H](C(=O)c2ccc(O)cc2O)[C@H](c2ccc(O)cc2O)C1
active: all assays above

CC(C)=CC[C@]12Oc3cc(O)c([C@H]4C=C(C)C[C@H](c5ccc(O)cc5O)[C@H]4C(=O)c4ccc(O)cc4O)c(O)c3C(=O)[C@@]1(O)Oc1cc(O)ccc12 [SANGGENON C]
active: all assays above
